Source: ChEMBL document CHEMBL1140384, “Synthesis and structure-activity relationships of suramin-derived P2Y11 receptor antagonists with nanomolar potency” (J Med Chem, 2005)

How the values were obtained:
P2Y purinoceptor 1 = P2Y purinoceptor 1 (Homo sapiens, UniProt P47900); test: Percent inhibition of agonist-induced calcium mobilization at P2Y purinoceptor 1 recombinantly expressed in human HEK293 cells at 100 uM dose; format: functional, cell-based; settings: in the assay text read “native in” for “recombinantly expressed in”
Outline: (§1)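 Single 100 µM antagonist dose, preincubated 30 min at 37 °C, in a Ca2+ fluorescence assay (Oregon Green 488 BAPTA-1/AM). Agonists: 31.6 nM 2-MeSADP for native P2Y1 and 3.16 µM UTP for native P2Y2, both in HEK293 cells; 1 µM ATPγS for recombinant P2Y11 in 1321N1 cells. Response expressed as % of agonist control; mean ± SEM, n ≥ 3.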

P2Y purinoceptor 2 [1] = target: T1, P2Y purinoceptor 2 (Homo sapiens, UniProt P41231); test: Inhibitory concentration against P2Y2 receptor expressed in 1321N1 astrocytoma Cells; (n=3)
P2X purinoceptor 3 = target: T2, P2X purinoceptor 3 (Homo sapiens, UniProt P56373); test: Inhibitory concentration against human P2X purinoceptor 3 expressed in Xenopus laevis oocytes; format: functional, cell-based, Oocyte
T2 sequence (P56373 whole entry): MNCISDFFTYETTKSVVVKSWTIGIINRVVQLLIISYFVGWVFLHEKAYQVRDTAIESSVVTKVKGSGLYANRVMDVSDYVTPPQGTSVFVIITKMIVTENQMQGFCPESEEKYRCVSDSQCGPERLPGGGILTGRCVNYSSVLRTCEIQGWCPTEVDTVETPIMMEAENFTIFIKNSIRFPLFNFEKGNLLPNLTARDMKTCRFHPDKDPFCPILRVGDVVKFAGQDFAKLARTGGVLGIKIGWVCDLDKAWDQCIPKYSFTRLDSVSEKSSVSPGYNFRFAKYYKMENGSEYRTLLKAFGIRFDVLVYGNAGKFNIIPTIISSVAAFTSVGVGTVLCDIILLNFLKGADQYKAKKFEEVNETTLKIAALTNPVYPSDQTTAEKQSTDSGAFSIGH
Outline: (§2)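 Two-electrode voltage clamp on Xenopus laevis oocytes expressing recombinant rat or human P2X subtypes, recording receptor-mediated currents. IC50 values came from nonlinear least-squares Hill fits to pooled concentration-inhibition data; mean ± SEM from at least three experiments.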

[2] = target: T3, P2Y purinoceptor 11 (Homo sapiens) (UniProt Q96G91); test: Percent inhibition of agonist-induced calcium mobilization at P2Y purinoceptor 11 recombinantly expressed in human 1321N1 astrocytoma cells at 100 uM dose
T3 sequence (whole entry): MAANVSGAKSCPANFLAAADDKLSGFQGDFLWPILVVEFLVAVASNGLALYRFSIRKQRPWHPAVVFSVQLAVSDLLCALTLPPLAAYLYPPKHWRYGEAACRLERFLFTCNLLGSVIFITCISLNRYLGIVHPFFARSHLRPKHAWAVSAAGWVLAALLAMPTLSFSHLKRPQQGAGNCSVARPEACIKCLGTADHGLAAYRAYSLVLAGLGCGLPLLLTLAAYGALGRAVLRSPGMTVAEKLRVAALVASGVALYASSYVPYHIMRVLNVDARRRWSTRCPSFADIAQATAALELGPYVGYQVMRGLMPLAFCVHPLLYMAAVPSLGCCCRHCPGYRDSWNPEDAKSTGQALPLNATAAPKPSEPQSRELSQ

P2X purinoceptor 1 = P2X purinoceptor 1 (Rattus norvegicus, UniProt P47824); test: Inhibitory concentration against rat P2X purinoceptor 1 expressed in Xenopus laevis oocytes; format: functional, cell-based, Oocyte; outline: as §2
P2Y purinoceptor 11 = target: T4, P2Y purinoceptor 11 (Homo sapiens, UniProt Q96G91); test: Inhibitory concentration against P2Y purinoceptor 11 expressed in 1321N1 astrocytoma cells; n=7; format: cell-based
T4 sequence (Q96G91 whole entry): T3 sequence (whole entry)
Outline: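 Human P2Y11 stably expressed in 1321N1 astrocytoma cells (G418 selection), loaded with Oregon Green 488 BAPTA-1/AM (3 µM, 60 min, 25 °C) in Krebs-HEPES. Compound preincubated 30 min at 37 °C before injection of 1 µM ATPγS. Ca2+ fluorescence read at ex 485/em 520 nm for 30 s. IC50 from concentration-inhibition curves; independent experiments each run in triplicate.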

[3] = target: T3, P2Y purinoceptor 11 (Homo sapiens); test: Relative potency was measured against P2Y purinoceptor 11; format: functional
P2X purinoceptor 4 = target: T5, P2X purinoceptor 4 (Rattus norvegicus, UniProt P51577); test: Inhibitory concentration against rat P2X purinoceptor 4 expressed in Xenopus laevis oocytes; format: functional, cell-based, Oocyte; outline: as §2
T5 sequence (P51577 whole entry): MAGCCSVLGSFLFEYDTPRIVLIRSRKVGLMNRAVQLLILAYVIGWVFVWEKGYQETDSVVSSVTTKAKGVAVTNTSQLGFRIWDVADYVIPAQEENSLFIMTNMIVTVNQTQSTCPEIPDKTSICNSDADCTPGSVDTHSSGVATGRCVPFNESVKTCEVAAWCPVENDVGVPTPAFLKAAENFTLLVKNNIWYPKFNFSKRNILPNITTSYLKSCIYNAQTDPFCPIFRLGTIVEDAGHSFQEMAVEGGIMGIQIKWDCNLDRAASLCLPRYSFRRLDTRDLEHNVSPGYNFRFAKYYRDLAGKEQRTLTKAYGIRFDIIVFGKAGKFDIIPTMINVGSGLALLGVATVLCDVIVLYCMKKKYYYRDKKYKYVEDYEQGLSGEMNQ

P2Y purinoceptor 2 [4] = target: T1, P2Y purinoceptor 2; test: Percent inhibition of agonist-induced calcium mobilization at P2Y purinoceptor 2 recombinantly expressed in human HEK293 cells at 100 uM dose; format: functional, cell-based; settings: in the assay text read “native in” for “recombinantly expressed in”; outline: as §1
[5] = target: P2X purinoceptor 4 (Rattus norvegicus) (UniProt P51577); test: Inhibitory concentration against rat P2X purinoceptor 4 expressed in Xenopus laevis oocytes
P2X purinoceptor 2 = target: T6, P2X purinoceptor 2 (Rattus norvegicus, UniProt P49653); test: Inhibitory concentration against rat P2X purinoceptor 2 expressed in Xenopus laevis oocytes; format: functional, cell-based, Oocyte; outline: as §2
T6 sequence (P49653 whole entry): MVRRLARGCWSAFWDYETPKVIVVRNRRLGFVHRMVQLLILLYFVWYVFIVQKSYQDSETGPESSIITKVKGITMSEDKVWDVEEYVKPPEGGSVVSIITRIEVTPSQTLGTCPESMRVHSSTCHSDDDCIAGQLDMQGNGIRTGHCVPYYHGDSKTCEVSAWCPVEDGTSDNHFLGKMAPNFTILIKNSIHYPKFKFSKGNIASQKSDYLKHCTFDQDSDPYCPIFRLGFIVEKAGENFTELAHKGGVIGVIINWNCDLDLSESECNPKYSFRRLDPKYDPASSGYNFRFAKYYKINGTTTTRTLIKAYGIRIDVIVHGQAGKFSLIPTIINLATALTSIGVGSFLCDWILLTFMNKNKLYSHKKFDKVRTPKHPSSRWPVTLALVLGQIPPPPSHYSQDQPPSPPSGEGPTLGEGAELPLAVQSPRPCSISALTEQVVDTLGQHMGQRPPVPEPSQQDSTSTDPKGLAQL

T1 sequence (P41231 whole entry): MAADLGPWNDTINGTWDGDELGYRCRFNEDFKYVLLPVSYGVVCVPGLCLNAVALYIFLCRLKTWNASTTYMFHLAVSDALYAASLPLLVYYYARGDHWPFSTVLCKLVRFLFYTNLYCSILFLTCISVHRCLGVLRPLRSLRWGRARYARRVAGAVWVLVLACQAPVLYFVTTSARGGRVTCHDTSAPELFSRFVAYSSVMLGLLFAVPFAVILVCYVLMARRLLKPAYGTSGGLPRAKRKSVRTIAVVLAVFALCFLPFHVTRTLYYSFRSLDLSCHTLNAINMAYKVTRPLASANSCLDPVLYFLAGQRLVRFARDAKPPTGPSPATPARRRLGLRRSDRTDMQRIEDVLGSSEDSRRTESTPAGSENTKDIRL
Chain of P2X purinoceptor 1 (P47824 whole entry, looked up): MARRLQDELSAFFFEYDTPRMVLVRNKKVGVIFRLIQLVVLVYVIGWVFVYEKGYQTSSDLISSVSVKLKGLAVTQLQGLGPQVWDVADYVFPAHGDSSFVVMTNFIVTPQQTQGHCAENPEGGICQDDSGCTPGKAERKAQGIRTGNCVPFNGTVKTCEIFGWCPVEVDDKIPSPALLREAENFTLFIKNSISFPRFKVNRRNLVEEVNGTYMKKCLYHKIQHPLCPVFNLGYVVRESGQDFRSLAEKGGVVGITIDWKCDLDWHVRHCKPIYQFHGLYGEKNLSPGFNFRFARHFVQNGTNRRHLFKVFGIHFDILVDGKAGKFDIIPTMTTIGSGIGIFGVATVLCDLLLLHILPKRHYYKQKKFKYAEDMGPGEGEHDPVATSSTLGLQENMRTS
Chain of P2Y purinoceptor 1 (P47900 whole entry): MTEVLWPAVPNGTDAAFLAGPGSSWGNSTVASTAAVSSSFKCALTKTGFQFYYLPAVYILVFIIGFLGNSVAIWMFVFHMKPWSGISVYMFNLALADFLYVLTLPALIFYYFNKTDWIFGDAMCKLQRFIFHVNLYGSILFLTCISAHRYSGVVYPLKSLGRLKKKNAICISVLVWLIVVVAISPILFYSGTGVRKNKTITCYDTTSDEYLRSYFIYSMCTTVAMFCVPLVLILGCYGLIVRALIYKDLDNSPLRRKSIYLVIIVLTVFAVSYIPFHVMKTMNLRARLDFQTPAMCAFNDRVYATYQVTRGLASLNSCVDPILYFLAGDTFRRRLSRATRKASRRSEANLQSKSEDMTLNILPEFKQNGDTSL

`O=C(Nc1cccc(C(=O)Nc2cc(C(=O)Nc3ccc(S(=O)(=O)O)c4cc(S(=O)(=O)O)cc(S(=O)(=O)O)c34)ccc2F)c1)Nc1cccc(C(=O)Nc2cc(C(=O)Nc3ccc(S(=O)(=O)O)c4cc(S(=O)(=O)O)cc(S(=O)(=O)O)c34)ccc2F)c1` gave an inhibition (P2Y purinoceptor 1) of 63.3%, an IC50 (P2Y purinoceptor 2 [1]) of 170000 nM and an IC50 (P2X purinoceptor 3) of 355 nM. It also gave an inhibition [2] of 96.6%, an IC50 (P2X purinoceptor 1) of 81.3 nM and a Ki (P2Y purinoceptor 11) of 44.7 nM. The Rel potency [3] was 100, the IC50 (P2X purinoceptor 4) was > 1000 nM and the inhibition (P2Y purinoceptor 2 [4]) was 42.8%. For the same compound, the IC50 [5] was > 1000 nM and the IC50 (P2X purinoceptor 2) was 138 nM.
